Compounds with a hit are over-represented: about 2% of the library has one in this group of screens.
CTSL1 counter = blocks F. hepatica cathepsin L1 in PFM18AAP counter-screen. recombinant F. hepatica cathepsin L1, Z-Leu-Arg-MCA fluorescence. 0.49% of 300,000 active. AID 1906. inhibition, % at 5.96 µM;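 active = inhibition above the mean of all tested compounds plus 3 SD, set per screening campaign, cut at about 17% in these data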
UCH37 inh = inhibitors of human deubiquitinating enzyme UCH37 | 0.33% of 330,000 active | Q9Y5K5 | purified proteasome/UCH37, Ub-AMC cleavage fluorescence | AID 588478 | inhibition, % (concentration not given with the values);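 active = mean inhibition over replicate wells above about 20%, limit read from the data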
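Schedule: 30 min plus 25 min, room temperature / Material: human UCH37 within purified proteasomes / Technique: AMC fluorescence intensity at 355/460 nm / Buffer or medium: pH 7.4 Tris-HCl (50 mM) with ovalbumin, ATP-MgCl2, DTT / Controls: wells without proteasome as full block, compound-free enzyme plus substrate as uninhibited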
GSTO1 inh = blocks human GSTO1 in RBBP9 counter-screen | inhibition, % at 5.96 µM | P78417 | 1.1% of 300,000 active | recombinant GSTO1, activity-based probe fluorescence polarization | AID 1974;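 active = inhibition above the campaign mean inhibition plus 3 SD, cut at about 35% in these data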
PP5 primary = PP5 (human) phosphatase inhibition | P53041 | purified PP5c, OMFP substrate fluorescence | inhibition, % at 6.7 µM | 0.18% of 320,000 active | AID 1987;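 active = inhibition above the campaign's mean inhibition across all tested compounds plus 3 SD, cut at about 9.5% in these data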
Target sequence (P53041 whole entry, looked up): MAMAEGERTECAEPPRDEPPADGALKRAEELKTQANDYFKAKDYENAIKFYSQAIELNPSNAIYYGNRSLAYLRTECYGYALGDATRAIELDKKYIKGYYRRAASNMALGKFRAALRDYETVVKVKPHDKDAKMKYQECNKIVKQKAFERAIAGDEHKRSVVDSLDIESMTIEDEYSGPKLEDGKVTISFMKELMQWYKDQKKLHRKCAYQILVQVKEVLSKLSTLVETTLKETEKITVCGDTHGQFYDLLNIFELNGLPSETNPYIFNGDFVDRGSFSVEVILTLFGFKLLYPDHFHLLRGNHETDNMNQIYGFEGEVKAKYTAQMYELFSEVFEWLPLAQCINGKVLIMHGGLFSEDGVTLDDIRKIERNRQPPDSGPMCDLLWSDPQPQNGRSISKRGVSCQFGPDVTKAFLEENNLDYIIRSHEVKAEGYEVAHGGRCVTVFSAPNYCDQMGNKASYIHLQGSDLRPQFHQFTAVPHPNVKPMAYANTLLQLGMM
Apaf1 inhib = blocks human Apaf-1 apoptosome activity. O14727. reconstituted apoptosome caspase-3 activity, DEVD-Rh110 fluorescence. inhibition, % at 20 µM. 0.71% of 330,000 active. AID 489030; active = inhibition of at least 40% at 20 µM
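Assay system: Apoptosome proteins | Medium: pH 7.5 Hepes buffer with CHAPS, BSA, DTT | Also added: Cytochrome c and DEVD-Rh110 substrate | Times: 30 min plus 50 min, RT | Detection: Rhodamine 110 fluorescence at Ex 480/Em 540 nm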
PAD4 inh = PAD4 (human) enzyme inhibition | Q9UM07 | inhibition, % at 6.36 µM | AID 485272 | recombinant PAD4, RCA probe fluorescence polarization | 0.41% of 330,000 active;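 active = percent inhibition above a cutoff equal to the mean of all tested compounds plus 3 SD, cut at about 15% in these data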
Apaf-1 inh conf = confirmation of Apaf-1 inhibitors. shares compounds with Apaf1 inhib. reconstituted apoptosome, caspase-3 DEVD-Rh110 fluorescence. inhibition, % at 20 µM. 25% of 1,800 active. AID 504614;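 active = mean inhibition of at least 40% at 20 µM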
Rh110 quench = Rh110 signal interference in Apaf-1 inhibitor counter-screen. shares compounds with Apaf1 inhib. Rh110 fluorescence interference, quenched caspase reaction. AID 504615. 1,800 tested, under 10 active. activation (fluorescence interference), % at 20 µM;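 active = signal rise of 40% or more at 20 µM, treated as a fluorescence artifact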
Apaf1 inh interf = shows fluorescence interference in the Apaf-1 inhibitor assay format | shares compounds with Apaf1 inhib | fluorescence interference counterscreen, Apaf-1 assay format | IC50, µM | 460 tested, under 10 active | AID 588538; call rule not given here
Hits are given with their value.

What do the screens show for `CC[C@H](C)[C@@H]1NC(=O)c2cc([N+](=O)[O-])cc(I)c2NCC[C@@H](C(N)=O)NC(=O)[C@H](CCCN=C(N)N)NC1=O`?
CTSL1 counter: inactive; UCH37 inh: inactive; GSTO1 inh: inactive; PP5 primary: inactive; Apaf1 inhib: inactive; PAD4 inh: inactive

How did COc1ccc(C(CNC(=O)c2cc3c(s2)CCC(C)C3)N2CCCC2)cc1 (configuration not stated) do in these assays?
UCH37 inh: inactive; PP5 primary: inactive; Apaf1 inhib: 61; PAD4 inh: inactive; Apaf-1 inh conf: inactive; Rh110 quench: inactive

How did O=C1Cc2ccccc2C(=O)N1Cc1ccccc1 do in these assays?
CTSL1 counter: inactive; UCH37 inh: 26; GSTO1 inh: inactive; PP5 primary: inactive; Apaf1 inhib: 52; PAD4 inh: inactive; Apaf-1 inh conf: 76; Rh110 quench: inactive; Apaf1 inh interf: inactive

How did Cc1ccc(C)c(NC(=O)CN(C)C(=O)c2cccc(S(=O)(=O)N3CCN(Cc4ccccc4)CC3)c2)c1 do in these assays?
CTSL1 counter: inactive; UCH37 inh: inactive; GSTO1 inh: inactive; PP5 primary: inactive; Apaf1 inhib: 41; PAD4 inh: inactive; Apaf-1 inh conf: inactive; Rh110 quench: inactive

Results for COc1ccc(OC)c(N/C(=N\C(=S)Nc2ccccc2)Nc2nc(C)cc(C)n2)c1 ?
UCH37 inh: inactive

What do the screens show for `CCOC(=O)c1c(C)[nH]c(C)c1S(=O)(=O)NCC1CCN(Cc2cccc(Cl)c2)CC1`?
CTSL1 counter: inactive; UCH37 inh: inactive; GSTO1 inh: inactive; PP5 primary: inactive; Apaf1 inhib: inactive; PAD4 inh: inactive

How did CC(=NNC(=O)CNc1ccc(F)cc1)c1cc2ccccc2o1 do in these assays?
UCH37 inh: inactive

How did Cc1cc(N2CCN(c3ccc([N+](=O)[O-])c4cccnc34)CC2)c2ccccc2n1 do in these assays?
CTSL1 counter: inactive; UCH37 inh: inactive; GSTO1 inh: inactive; PP5 primary: inactive; Apaf1 inhib: 60; PAD4 inh: inactive; Apaf-1 inh conf: 47; Rh110 quench: inactive; Apaf1 inh interf: inactive

How did NC(=O)C1CCN(C2=C(NS(=O)(=O)c3ccc(Br)cc3)C(=O)c3ccccc3C2=O)CC1 do in these assays?
CTSL1 counter: inactive; UCH37 inh: 21; GSTO1 inh: 35; PP5 primary: inactive; Apaf1 inhib: 66; PAD4 inh: inactive; Apaf-1 inh conf: 48; Rh110 quench: inactive; Apaf1 inh interf: inactive

How did COc1ccccc1CNC(=O)CN1C(=O)NC(c2ccccc2)(c2ccc(C)c(C)c2)C1=O (configuration not stated) do in these assays?
UCH37 inh: inactive; Apaf1 inhib: 66; Apaf-1 inh conf: inactive; Rh110 quench: inactive

How did CCc1ccc2nc(NC(=O)CSCc3c(C)noc3C)sc2c1 do in these assays?
CTSL1 counter: inactive; UCH37 inh: inactive; GSTO1 inh: inactive; PP5 primary: inactive; Apaf1 inhib: 46; PAD4 inh: inactive; Apaf-1 inh conf: inactive; Rh110 quench: inactive

Results for COc1ccc2c(c1)Cc1sc(NC(=O)c3ccco3)nc1-2 ?
CTSL1 counter: inactive; UCH37 inh: inactive; GSTO1 inh: inactive; PP5 primary: inactive; Apaf1 inhib: 85; PAD4 inh: inactive; Apaf-1 inh conf: 56; Rh110 quench: inactive; Apaf1 inh interf: inactive

How did N#Cc1ccc(NN=Cc2ccccc2)c([N+](=O)[O-])c1 do in these assays?
UCH37 inh: inactive

Results for CCN1CCN(Cc2ccc(NC(=O)c3cc(NC(=O)c4cncc(-c5cccs5)c4)cc(OC)c3)cc2C(F)(F)F)CC1 ?
CTSL1 counter: inactive; GSTO1 inh: inactive; PP5 primary: inactive; Apaf1 inhib: 68; PAD4 inh: inactive; Apaf-1 inh conf: inactive; Rh110 quench: inactive

Results for CC(=NNC(=O)CNC(=O)C(c1ccccc1)c1ccccc1)c1ccccc1 ?
UCH37 inh: inactive

Results for CCOC(=O)c1cnc(-n2nc(C)cc2C)nc1NC1CCCCC1 ?
CTSL1 counter: inactive; UCH37 inh: inactive; GSTO1 inh: inactive; PP5 primary: inactive; Apaf1 inhib: 42; PAD4 inh: inactive; Apaf-1 inh conf: inactive; Rh110 quench: inactive

What do the screens show for `CCNc1cc(=O)n(C)c(=O)n1C`?
CTSL1 counter: inactive; UCH37 inh: inactive; GSTO1 inh: inactive; PP5 primary: inactive; Apaf1 inhib: inactive; PAD4 inh: inactive

How did COc1ccc(C=NOC/C(O)=C(\C#N)c2nc3ccccc3[nH]2)cc1OC do in these assays?
UCH37 inh: inactive

How did COc1ccc(C=NNC(=O)c2ccn[nH]2)cc1Cn1cc([N+](=O)[O-])cn1 do in these assays?
UCH37 inh: inactive

How did NC(=O)C1CCN(c2nc3ccccc3nc2NS(=O)(=O)c2ccc(Br)cc2)CC1 do in these assays?
UCH37 inh: inactive; Apaf1 inhib: inactive; PAD4 inh: inactive

What do the screens show for `CCCc1ccc2oc(C(=O)NCCc3nc(C(=O)OCC)cs3)c(C)c2c1`?
UCH37 inh: inactive; Apaf1 inhib: 41; Apaf-1 inh conf: inactive; Rh110 quench: inactive

Results for CCOC(=O)c1c(NC(=O)CN2CCN(C(=O)c3ccco3)CC2)sc2c1CCCC2 ?
CTSL1 counter: inactive; UCH37 inh: inactive; GSTO1 inh: inactive; PP5 primary: inactive; Apaf1 inhib: 48; PAD4 inh: inactive; Apaf-1 inh conf: inactive; Rh110 quench: inactive

What do the screens show for `C[C@H](NC(=O)OC(C)(C)C)C(=O)NN=Cc1cccc2nccnc12`?
UCH37 inh: inactive

Results for ON=C1CCc2nonc2C1=NO ?
UCH37 inh: inactive

How did CC(=NO)c1ccccn1 do in these assays?
UCH37 inh: inactive

How did OCCN1CCN(CCCN2c3ccccc3Sc3ccc(C(F)(F)F)cc32)CC1 do in these assays?
CTSL1 counter: inactive; UCH37 inh: inactive; GSTO1 inh: inactive; PP5 primary: inactive; Apaf1 inhib: 48; PAD4 inh: inactive; Apaf-1 inh conf: inactive; Rh110 quench: inactive

What do the screens show for `COc1ccccc1N1CCN(C(=O)c2ccc3c(Cl)c4c(nc3c2)CCCC4)CC1`?
CTSL1 counter: inactive; UCH37 inh: inactive; GSTO1 inh: inactive; PP5 primary: inactive; Apaf1 inhib: 41; PAD4 inh: inactive; Apaf-1 inh conf: inactive; Rh110 quench: inactive
